Assay results from article PMC6590913 (Journal of medicinal chemistry, 2019).

Key:
CTGF gene expression = experiment: qPCR for LPA-stimulated expression of CTGF in primary dermal fibroblasts; format: cell-based, human; settings: for Effect on CTGF gene expression: then LPA 1 h, primary human dermal fibroblasts
[1] = system: bleomycin-induced dermal fibrosis; experiment: Bleomycin-induced dermal fibrosis in mice; format: in vivo, mouse
[2] = system: Rho/MRTF/SRF-mediated gene transcription (SRE.L); experiment: Gα12-stimulated SRE.L luciferase reporter assay in PC3 cells; format: cell-based; settings: for IC50: Homo sapiens, PC-3, read-out: SRE.L IC50; for SRE.L activity: Table 2 sidechain SAR, PC3 cells
In short: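 PC-3 cells plated at 20,000/well in DMEM with 10% FBS. Next day they were lipofected with 56 ng SRE.L luciferase reporter plus 2 ng/well Gα12 Q231L or pcDNA. After 4 h, medium was switched to 0.5% FBS DMEM, and compound or DMSO was added overnight. Viability was then read by WST-1 (450 nm), and cells were lysed for luciferase. Mean of n = 3.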

[3] = Pharmacokinetic studies in mice; format: in vivo, female CD-1 mice; settings: mouse, IV
In short: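 Female CD-1 mice were dosed iv and/or po, with compound in 15% DMSO/15% PEG-400/70% PBS (v/v). Blood (50 μL) was sampled at 0.5, 2, 4 and 7 h, and plasma was frozen at -80 °C. Plasma levels were measured by a validated LC–MS/MS method. Parameters were derived non-compartmentally.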

[4] = system: Rho/MRTF/SRF-mediated gene transcription (SRE.L); experiment: Gα12-stimulated SRE.L luciferase reporter assay in HEK293T cells; format: cell-based; settings: for SRE.L activity: Figure 4, HEK293T cells, analogs with modified thioether
[5] = Cytotoxicity in the SRE.L assay determined by CellTiter-Fluor; format: cell-based; settings: human, cells of the SRE.L assay
cells of the SRE.L assay = experiment: as above; format: cell-based
[6] = system: bleomycin-induced dermal fibrosis; settings: mice; cited from earlier work
[7] = system: Rho/MRTF/SRF-mediated gene transcription (SRE.L); experiment: SRE.L luciferase reporter assay, cell line not stated; format: cell-based; settings: for SRE.L activity: Figure 3, heterocycle and carboxylic acid replacements
In short: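 Gα12-stimulated SRE.L luciferase reporter in transiently transfected PC-3 or HEK293T cells. PC-3 format: 20,000 cells/well in 10% FBS/DMEM, next day co-transfected with SRE.L luciferase reporter plus Gα12 Q231L or empty pcDNA (Lipofectamine 2000). After 4 h, switched to 0.5% FBS/DMEM with test compound or DMSO overnight. WST-1 viability read at 450 nm, then lysis and luciferase read.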

[8] = system: bleomycin-induced lung fibrosis; settings: mice, dose of 300 mg/kg; cited from earlier work

## O=C(O)CCSc1nnc(-c2ccc(Cl)cc2Cl)o1 [8j, 3-((5-(2,4-dichlorophenyl)-1,3,4-oxadiazol-2-yl)thio)propanoic acid]
CTGF gene expression; 48 h pre-treatment
  Effect on CTGF gene expression: neither 8j nor 19f had any significant effect
CTGF gene expression; 72 h pre-treatment
  Effect on CTGF gene expression: dose-dependently reduced CTGF gene expression
[1]; 10 mg/kg PO, 14 days
  Bleomycin-induced fibrotic effects (dermal thickness and hydroxyproline content) vs bleomycin/vehicle control: significant effects
[1]; 0.1, 1 and 10 mg/kg/day by oral gavage, 14 days
  Bleomycin-induced fibrotic effects (dermal thickness and hydroxyproline content): dose-dependently reduce

## O=C(O)CSc1nnc(-c2ccc(Cl)cc2Cl)o1 [8p]
[2]
  IC50: > 100000 nM
  SRE.L activity: activity was completely lost

## O=C(O)CCCSc1nnc(-c2ccc(Cl)cc2Cl)o1 [8q, 4-((5-(2,4-dichlorophenyl)-1,3,4-oxadiazol-2-yl)thio)butanoic acid]
[3]
  clearance rate relative to 8j: ~3 fold

## O=C(O)CCCCSc1nnc(-c2ccc(Cl)cc2Cl)o1 [8r, 5-((5-(2,4-dichlorophenyl)-1,3,4-oxadiazol-2-yl)thio)pentanoic acid]
[2]
  IC50: 43 nM

## O=C(O)CCCSc1nnc(-c2ccc(Br)cc2Cl)o1 [8x, 4-((5-(4-bromo-2-chlorophenyl)-1,3,4-oxadiazole-2-yl)thio)butanoic acid]
[4]; 4-Cl replaced by 4-Br
  Improvement in SRE.L activity relative to 8q: 10 fold

## O=C(O)CCCSc1nnc(-c2ccc(C3CC3)cc2Cl)o1 [19f, 4-((5-(2-chloro-4-cyclopropylphenyl)-1,3,4-oxadiazol-2-yl)thio)butanoic acid]
[2]
  IC50: 0.0012 nM
[4]; Me replaced by c-Pr
  Improvement in SRE.L potency relative to 8s: 100 fold
CTGF gene expression; 48 h pre-treatment
  Effect on CTGF gene expression: neither 8j nor 19f had any significant effect
CTGF gene expression; 72 h pre-treatment
  Potency on CTGF gene expression relative to 8j: ~ 100 x
  Effect on CTGF gene expression: dose-dependently reduced CTGF gene expression
[1]; 3 and 10 mg/kg PO, both doses, 14 days
  Bleomycin-induced dermal fibrosis: significantly reduced bleomycin-induced dermal fibrosis
[1]; bleomycin-induced dermal fibrosis
  In vivo potency relative to 8j: at least 3 fold

## COC(=O)c1ccc2c(c1)NC(=O)/C2=C(\Nc1ccc(N(C)C(=O)CN2CCN(C)CC2)cc1)c1ccccc1 [Nintedanib]
[5]
  IC50: < 30 µM
Cells of the SRE.L assay; at 10 uM
  Cytotoxicity: some cytotoxicity
CTGF gene expression; at 10^−5 M
  Cytotoxicity in the CTGF assay: cytotoxic
CTGF gene expression; at 10^−6 M
  CTGF expression, % of DMSO control: 45 % of DMSO control
[6]
  Minimum dose effective at preventing bleomycin-induced dermal thickness: 30 mg/kg/day

## Cc1ccc(=O)n(-c2ccccc2)c1 [Pirfenidone, reference compound]
[7]; read-out: SRE.L assay IC50
  IC50: > 100 µM
Cells of the SRE.L assay; CellTiter-Fluor
  Concentration above which cytotoxic: > 100 µM
CTGF gene expression; at 10^−5 M
  CTGF expression, % control: 91 % control
[8]
  Effect on bleomycin-induced lung fibrosis: attenuate bleomycin-induced lung fibrosis

## CCOC(=O)CCSc1nnc(-c2ccc(Cl)cc2Cl)o1 [compound 6, Ethyl 3-((5-(2,4-dichlorophenyl)-1,3,4-oxadiazol-2-yl)thio)propanoate]
[2]
  SRE.L activity: maintained activity

## CNC(=O)CCSc1nnc(-c2ccc(Cl)cc2Cl)o1 [compound 9, 3-((5-(2,4-dichlorophenyl)-1,3,4-oxadiazol-2-yl)thio)-N-methylpropanamide]
[2]
  IC50: > 100000 nM
  SRE.L activity: unsuccessful

## O=C(O)CCCOc1nnc(-c2ccc(Cl)cc2Cl)o1 [compound 11, 4-((5-(2,4-dichlorophenyl)-1,3,4-oxadiazol-2-yl)oxy)butanoic acid]
[4]
  SRE.L activity: almost complete loss in activity

## O=C(O)CSCc1nnc(-c2ccc(Cl)cc2Cl)o1 [compound 13, 2-(((5-(2,4-dichlorophenyl)-1,3,4-oxadiazol-2-yl)methyl)thio)acetic acid]
[4]
  SRE.L activity: almost complete loss in activity

## O=C(O)CCCS(=O)(=O)c1nnc(-c2ccc(Cl)cc2Cl)o1 [compound 21, 4-((5-(2,4-dichlorophenyl)-1,3,4-oxadiazol-2-yl)sulfonyl)butanoic acid]
[4]
  SRE.L activity: activity was lost

## O=C(O)CCSc1nnc(-c2cccnc2)o1 [compound 22]
[7]
  SRE.L activity: complete loss in activity

## O=C(O)CCSc1nnc(-c2ccncc2)o1 [compound 23]
[7]
  SRE.L activity: complete loss in activity

## Cc1occc1-c1nnc(SCCC(=O)O)o1 [compound 24]
[7]
  SRE.L activity: complete loss in activity

## c1ccc(-c2nnc(SCCC3OCCCO3)o2)cc1 [compound 28]
[7]
  SRE.L activity: abolished activity

## O=C(O)CCCc1nnc(-c2ccc(Cl)cc2Cl)o1 [compound 29]
[4]
  SRE.L activity: almost complete loss in activity
